Measurements from different studies.
Each line is one published result; the experiments were not run side by side.
PIM3: Serine/threonine-protein kinase pim-3 (PIM3, Homo sapiens, UniProt Q86V86)

| SMILES | target | read-out | action | method | concentration | endpoint | value |
| --- | --- | --- | --- | --- | --- | --- | --- |
| N#Cc1ccc(NCCNCC(=O)N2N=CCC2C#N)nc1 (centres unmarked) | Dipeptidyl peptidase 2 (Homo sapiens, UniProt Q9UHL4) | enzyme activity | inhibitor | – | 10 µM | inhibition | 30% |
| O=C(Nc1cccnn1)N1CCN([C@@H]2CCOc3cc(C(F)(F)F)ccc32)CC1 | 5-hydroxytryptamine receptor 1B (Htr1b, Rattus norvegicus, UniProt P28564) | cell-free assay | – | – | 20 µM | inhibition | 9% |
| COc1ncccc1-c1cnn2ccc(N3CCN(C(=O)OC(C)C)CC3)nc12 | Dual specificity testis-specific protein kinase 1 (TESK1, Homo sapiens, UniProt Q15569) | binding | – | competition with immobilised ligand | 1 µM | remaining binding | 93% |
| Cc1nn(C)cc1-c1nc2c(N3CCN(Cc4ccc(Cl)cc4)CC3)c(Cl)cnc2[nH]1 | PIM3 | binding | – | competition with immobilised ligand | 1 µM | remaining binding | 100% |
| CCOC(=O)c1ccc(OC(=O)CCCCCNC(=N)N)cc1 | Ubiquitin carboxyl-terminal hydrolase isozyme L3 (UCHL3, Homo sapiens, UniProt P15374) | enzyme activity | inhibitor | – | 10 µM | inhibition | 4% |
| C=CC(=O)N1CCC[C@@H](n2nc(-c3ccc(Oc4ccccc4)cc3)c3c(N)ncnc32)C1 | Dual specificity tyrosine-phosphorylation-regulated kinase 1B (DYRK1B, Homo sapiens, UniProt Q9Y463) | cell-free assay | – | – | 1 µM | remaining signal | 136% |
| Nc1ncc(-c2nc(N3CCOCC3)nc(N3CCOCC3)n2)c(C(F)F)n1 | PIM3 | binding | – | competition with immobilised ligand | 10 µM | remaining binding | 89% |
| CCN(CC)CCCC[C@H](NC(=O)[C@H](CC(C)C)NC(=O)[C@H](C)NC(=O)[C@H](Cc1ccccc1)NC(=O)c1ccc(C(C)(C)C)cc1)C(=O)N[C@@H](CO)C(=O)OC | Bromodomain testis-specific protein, BD1 (BRDT, Homo sapiens, UniProt Q58F21) | thermal stability | – | DSF | 25 µM | ΔTm | -0.19 °C |
